# Data taken from ChEMBL document CHEMBL5705905, “Pharmacological targeting of kinases MST1 and MST2 augments tissue repair and regeneration” (Sci Transl Med, 2016).
# Activity calls are given as the source filed them. The calls are words filed in the database; no cut-off is given here.
# Experiments:
# [1] = system: Tyrosine-protein kinase ABL1 (Homo sapiens), P00519 [F317I]; assay: Inhibition of phosphorylated ABL1 F317I mutant (unknown origin) assessed as remaining activity at 1 uM by Kinome scan method relative to control
# [2] = system: Tyrosine-protein kinase ABL1 (Homo sapiens), P00519 [T315I]; assay: Inhibition of phosphorylated ABL1 T315I mutant (unknown origin) assessed as remaining activity at 1 uM by Kinome scan method relative to control
# [3] = biological target: Mitotic checkpoint serine/threonine-protein kinase BUB1 (Homo sapiens) (UniProt O43683); assay: Inhibition of BUB1 (unknown origin) assessed as remaining activity at 1 uM by Kinome scan method relative to control
# Outline: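 KINOMEscan active-site-dependent competition-binding panel of 468 kinases, compound at 1 μM from a DMSO stock. Result reported as ctrl% = (test signal − positive control signal)/(negative control signal − positive control signal) × 100. The negative control is DMSO (100%) and the positive control is a control compound (0%). Lower ctrl% means tighter binding.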
# [4] = biological target: Dual specificity tyrosine-phosphorylation-regulated kinase 1B (Homo sapiens) (UniProt Q9Y463); assay: Inhibition of DYRK1B (unknown origin) assessed as remaining activity at 1 uM by Kinome scan method relative to control
# [5] = biological target: Epidermal growth factor receptor (Homo sapiens) (UniProt P00533); assay: Inhibition of EGFR (unknown origin) assessed as remaining activity at 1 uM by Kinome scan method relative to control
# [6] = biological target: Ephrin type-A receptor 7 (Homo sapiens) (UniProt Q15375); assay: Inhibition of EPHA7 (unknown origin) assessed as remaining activity at 1 uM by Kinome scan method relative to control
# Ephrin type-A receptor 7 (Homo sapiens), sequence (Q15375 28-998 limits assumed): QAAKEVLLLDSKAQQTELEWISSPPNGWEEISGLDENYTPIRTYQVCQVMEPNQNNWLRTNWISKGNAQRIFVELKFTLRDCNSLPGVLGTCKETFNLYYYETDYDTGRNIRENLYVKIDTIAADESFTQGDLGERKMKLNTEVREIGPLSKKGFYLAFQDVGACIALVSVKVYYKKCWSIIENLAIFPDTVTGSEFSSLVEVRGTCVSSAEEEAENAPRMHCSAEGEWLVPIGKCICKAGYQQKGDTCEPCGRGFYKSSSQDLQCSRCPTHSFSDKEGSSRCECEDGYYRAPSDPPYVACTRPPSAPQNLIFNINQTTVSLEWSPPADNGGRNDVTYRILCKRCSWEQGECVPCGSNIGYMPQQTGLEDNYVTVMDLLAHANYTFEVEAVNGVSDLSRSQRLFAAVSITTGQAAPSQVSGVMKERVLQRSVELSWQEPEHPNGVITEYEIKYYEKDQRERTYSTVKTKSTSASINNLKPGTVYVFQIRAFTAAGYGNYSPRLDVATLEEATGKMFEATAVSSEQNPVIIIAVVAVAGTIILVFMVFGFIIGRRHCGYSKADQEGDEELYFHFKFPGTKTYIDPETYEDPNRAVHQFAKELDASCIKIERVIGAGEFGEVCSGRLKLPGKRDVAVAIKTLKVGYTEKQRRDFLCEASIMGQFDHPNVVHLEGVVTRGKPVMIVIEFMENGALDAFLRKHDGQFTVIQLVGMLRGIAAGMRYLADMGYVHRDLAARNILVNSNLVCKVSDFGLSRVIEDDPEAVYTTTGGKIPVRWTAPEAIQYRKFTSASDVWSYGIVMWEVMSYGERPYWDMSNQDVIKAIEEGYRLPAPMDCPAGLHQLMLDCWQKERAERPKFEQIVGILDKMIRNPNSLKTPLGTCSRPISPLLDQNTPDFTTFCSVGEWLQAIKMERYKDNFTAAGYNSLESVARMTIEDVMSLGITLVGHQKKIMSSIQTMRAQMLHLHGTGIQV
# [7] = system: Fibroblast growth factor receptor 3 (Homo sapiens), P22607 [G697C]; assay: Inhibition of FGFR3 G697C mutant (unknown origin) assessed as remaining activity at 1 uM by Kinome scan method relative to control
# [8] = system: Receptor-type tyrosine-protein kinase FLT3 (Homo sapiens), P36888 [D835V]; assay: Inhibition of FLT3 D835V mutant (unknown origin) assessed as remaining activity at 1 uM by Kinome scan method relative to control
# [9] = biological target: Rhodopsin kinase GRK7 (Homo sapiens) (UniProt Q8WTQ7); assay: Inhibition of GRK7 (unknown origin) assessed as remaining activity at 1 uM by Kinome scan method relative to control
# [10] = biological target: Serine/threonine-protein kinase ICK (Homo sapiens) (UniProt Q9UPZ9); assay: Inhibition of ICK (unknown origin) assessed as remaining activity at 1 uM by Kinome scan method relative to control
# Serine/threonine-protein kinase ICK (Homo sapiens), sequence (Q9UPZ9 whole entry): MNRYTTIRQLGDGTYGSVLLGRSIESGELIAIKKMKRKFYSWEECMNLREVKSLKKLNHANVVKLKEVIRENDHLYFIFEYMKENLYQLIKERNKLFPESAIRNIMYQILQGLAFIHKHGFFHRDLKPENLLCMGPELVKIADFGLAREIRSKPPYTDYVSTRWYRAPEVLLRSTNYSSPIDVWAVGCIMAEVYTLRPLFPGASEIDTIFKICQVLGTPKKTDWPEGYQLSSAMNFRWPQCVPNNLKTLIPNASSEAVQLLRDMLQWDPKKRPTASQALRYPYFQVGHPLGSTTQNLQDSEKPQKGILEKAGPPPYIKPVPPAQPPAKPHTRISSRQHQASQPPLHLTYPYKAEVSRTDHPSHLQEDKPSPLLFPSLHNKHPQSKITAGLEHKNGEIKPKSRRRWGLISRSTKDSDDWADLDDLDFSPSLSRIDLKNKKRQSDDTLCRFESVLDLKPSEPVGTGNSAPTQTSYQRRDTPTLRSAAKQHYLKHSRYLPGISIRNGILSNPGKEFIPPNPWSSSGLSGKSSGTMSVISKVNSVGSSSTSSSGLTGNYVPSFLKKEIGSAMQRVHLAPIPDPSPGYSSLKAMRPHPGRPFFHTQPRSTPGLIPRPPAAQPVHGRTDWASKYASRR
# [11] = biological target: Mitogen-activated protein kinase 8 (Homo sapiens) (UniProt P45983); assay: Inhibition of JNK1 (unknown origin) assessed as remaining activity at 1 uM by Kinome scan method relative to control
# [12] = system: Mast/stem cell growth factor receptor Kit (Homo sapiens), P10721 [D816H]; assay: Inhibition of KIT D816H mutant (unknown origin) assessed as remaining activity at 1 uM by Kinome scan method relative to control
# [13] = biological target: Mitogen-activated protein kinase kinase kinase kinase 5 (Homo sapiens) (UniProt Q9Y4K4); assay: Inhibition of MAP4K5 (unknown origin) assessed as remaining activity at 1 uM by Kinome scan method relative to control
# Mitogen-activated protein kinase kinase kinase kinase 5 (Homo sapiens), sequence (Q9Y4K4 whole entry, looked up): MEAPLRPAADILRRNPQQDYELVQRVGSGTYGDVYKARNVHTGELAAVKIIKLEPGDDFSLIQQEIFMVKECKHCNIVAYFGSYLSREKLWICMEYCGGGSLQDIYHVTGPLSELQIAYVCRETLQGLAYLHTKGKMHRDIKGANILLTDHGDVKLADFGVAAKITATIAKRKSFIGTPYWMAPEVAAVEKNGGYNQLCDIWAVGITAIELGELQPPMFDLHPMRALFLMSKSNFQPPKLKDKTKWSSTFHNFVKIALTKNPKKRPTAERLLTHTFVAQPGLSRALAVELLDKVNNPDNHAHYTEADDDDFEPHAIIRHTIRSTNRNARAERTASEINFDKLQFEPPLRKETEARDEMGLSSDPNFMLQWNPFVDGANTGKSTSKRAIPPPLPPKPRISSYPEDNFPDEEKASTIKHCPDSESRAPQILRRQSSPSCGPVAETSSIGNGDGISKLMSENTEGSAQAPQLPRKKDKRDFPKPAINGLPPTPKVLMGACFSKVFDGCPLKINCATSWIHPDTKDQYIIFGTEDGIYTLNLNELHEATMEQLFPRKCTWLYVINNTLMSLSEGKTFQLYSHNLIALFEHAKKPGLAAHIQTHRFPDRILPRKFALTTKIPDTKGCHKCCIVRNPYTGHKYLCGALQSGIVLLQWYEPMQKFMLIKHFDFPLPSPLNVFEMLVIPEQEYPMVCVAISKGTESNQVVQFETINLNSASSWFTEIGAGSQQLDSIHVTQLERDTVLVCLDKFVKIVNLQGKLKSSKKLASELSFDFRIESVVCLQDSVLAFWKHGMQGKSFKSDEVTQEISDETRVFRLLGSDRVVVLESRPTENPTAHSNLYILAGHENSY
# [14] = biological target: Hepatocyte growth factor receptor (Homo sapiens) (UniProt P08581); assay: Inhibition of MET (unknown origin) assessed as remaining activity at 1 uM by Kinome scan method relative to control
# [15] = biological target: Serine/threonine-protein kinase NIM1 (Homo sapiens) (UniProt Q8IY84); assay: Inhibition of NIM1 (unknown origin) assessed as remaining activity at 1 uM by Kinome scan method relative to control
# [16] = system: Phosphatidylinositol 4,5-bisphosphate 3-kinase catalytic subunit alpha isoform (Homo sapiens), P42336 [H1047L]; assay: Inhibition of PIK3CA H1047L mutant (unknown origin) assessed as remaining activity at 1 uM by Kinome scan method relative to control
# [17] = biological target: Ribosomal protein S6 kinase alpha-6 (Homo sapiens) (UniProt Q9UK32); assay: Inhibition of C-terminal kinase domain RSK4 (unknown origin) assessed as remaining activity at 1 uM by Kinome scan method relative to control
# Ribosomal protein S6 kinase alpha-6 (Homo sapiens), sequence (Q9UK32 whole entry, the tested form may be a part): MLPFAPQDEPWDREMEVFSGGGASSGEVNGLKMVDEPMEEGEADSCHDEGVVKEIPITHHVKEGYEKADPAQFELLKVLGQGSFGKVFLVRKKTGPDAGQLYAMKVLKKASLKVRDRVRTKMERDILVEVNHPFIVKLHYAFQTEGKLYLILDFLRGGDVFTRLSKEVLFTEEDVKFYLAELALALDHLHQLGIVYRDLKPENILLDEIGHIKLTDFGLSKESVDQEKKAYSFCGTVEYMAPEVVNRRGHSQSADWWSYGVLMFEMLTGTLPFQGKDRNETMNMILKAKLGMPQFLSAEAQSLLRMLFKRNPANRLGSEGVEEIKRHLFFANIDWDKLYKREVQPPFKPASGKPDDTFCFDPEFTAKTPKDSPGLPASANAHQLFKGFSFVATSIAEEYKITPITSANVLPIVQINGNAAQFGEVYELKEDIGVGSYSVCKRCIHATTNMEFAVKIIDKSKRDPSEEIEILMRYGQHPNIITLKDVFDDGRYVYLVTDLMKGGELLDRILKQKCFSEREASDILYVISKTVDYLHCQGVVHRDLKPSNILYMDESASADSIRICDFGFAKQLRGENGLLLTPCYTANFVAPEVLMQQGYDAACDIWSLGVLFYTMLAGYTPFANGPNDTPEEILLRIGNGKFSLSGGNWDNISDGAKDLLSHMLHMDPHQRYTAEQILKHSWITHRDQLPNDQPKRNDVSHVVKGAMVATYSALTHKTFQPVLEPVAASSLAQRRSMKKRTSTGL
# Outline: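 Active-site-dependent competition-binding (KINOMEscan) panel of 468 kinases, test compound at 1 μM (from a 10 mM DMSO stock). Read-out is ctrl% = (test signal − positive control signal)/(negative control signal − positive control signal) × 100. DMSO is the negative control (100%) and a control compound is the positive control (0%). Lower ctrl% means tighter binding.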
# [18] = biological target: SRSF protein kinase 2 (Homo sapiens) (UniProt P78362); assay: Inhibition of SRPK2 (unknown origin) assessed as remaining activity at 1 uM by Kinome scan method relative to control
# [19] = biological target: Serine/threonine-protein kinase TAO1 (Homo sapiens) (UniProt Q7L7X3); assay: Inhibition of TAOK1 (unknown origin) assessed as remaining activity at 1 uM by Kinome scan method relative to control
# Serine/threonine-protein kinase TAO1 (Homo sapiens), sequence (Q7L7X3 whole entry): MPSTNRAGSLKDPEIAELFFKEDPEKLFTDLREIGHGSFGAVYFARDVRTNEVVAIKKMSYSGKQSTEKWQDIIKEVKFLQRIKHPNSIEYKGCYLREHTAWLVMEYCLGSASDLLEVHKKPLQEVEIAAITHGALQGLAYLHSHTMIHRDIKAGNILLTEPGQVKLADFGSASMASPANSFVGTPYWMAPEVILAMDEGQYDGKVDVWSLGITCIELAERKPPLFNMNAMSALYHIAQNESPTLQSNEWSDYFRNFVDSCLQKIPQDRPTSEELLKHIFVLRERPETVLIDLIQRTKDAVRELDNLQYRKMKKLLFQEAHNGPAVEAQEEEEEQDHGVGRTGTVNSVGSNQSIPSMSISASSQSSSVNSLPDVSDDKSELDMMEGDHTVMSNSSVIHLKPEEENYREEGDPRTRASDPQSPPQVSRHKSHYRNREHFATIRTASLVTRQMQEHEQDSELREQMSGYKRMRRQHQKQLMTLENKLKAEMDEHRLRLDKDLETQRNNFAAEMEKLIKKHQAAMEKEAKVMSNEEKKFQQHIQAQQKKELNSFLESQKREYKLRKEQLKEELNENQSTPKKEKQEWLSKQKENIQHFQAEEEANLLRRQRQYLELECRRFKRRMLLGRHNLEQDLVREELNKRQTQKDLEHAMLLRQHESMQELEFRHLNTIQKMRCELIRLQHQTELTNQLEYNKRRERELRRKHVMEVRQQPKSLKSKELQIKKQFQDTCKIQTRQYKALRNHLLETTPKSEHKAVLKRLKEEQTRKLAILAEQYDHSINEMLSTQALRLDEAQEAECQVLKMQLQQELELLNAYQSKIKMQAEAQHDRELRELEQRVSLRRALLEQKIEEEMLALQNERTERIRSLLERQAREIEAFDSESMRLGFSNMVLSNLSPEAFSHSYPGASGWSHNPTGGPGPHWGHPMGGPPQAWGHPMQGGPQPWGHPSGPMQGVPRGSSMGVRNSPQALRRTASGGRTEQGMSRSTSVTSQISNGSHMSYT
# [20] = biological target: Serine/threonine-protein kinase 32C (Homo sapiens) (UniProt Q86UX6); assay: Inhibition of YANK3 (unknown origin) assessed as remaining activity at 1 uM by Kinome scan method relative to control
# [21] = biological target: Serine/threonine-protein kinase 24 (Homo sapiens, UniProt Q9Y6E0); assay: Binding affinity to MST3 (unknown origin) assessed as dissociation constant
# Serine/threonine-protein kinase 24, sequence (Q9Y6E0 whole entry): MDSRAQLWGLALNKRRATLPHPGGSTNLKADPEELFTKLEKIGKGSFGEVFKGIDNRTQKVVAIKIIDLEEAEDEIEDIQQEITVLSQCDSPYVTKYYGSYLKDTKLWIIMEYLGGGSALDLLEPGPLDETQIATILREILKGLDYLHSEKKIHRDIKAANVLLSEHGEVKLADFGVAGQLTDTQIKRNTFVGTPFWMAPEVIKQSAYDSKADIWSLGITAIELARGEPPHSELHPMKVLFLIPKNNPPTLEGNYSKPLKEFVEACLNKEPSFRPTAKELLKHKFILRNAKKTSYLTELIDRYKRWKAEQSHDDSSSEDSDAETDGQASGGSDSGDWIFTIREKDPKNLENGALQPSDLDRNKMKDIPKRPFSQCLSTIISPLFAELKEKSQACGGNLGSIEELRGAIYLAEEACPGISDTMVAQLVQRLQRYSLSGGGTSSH
# [22] = biological target: Mitogen-activated protein kinase kinase kinase 3 (Homo sapiens, UniProt Q99759); assay: Inhibition of MAP3K3 (unknown origin) in presence of ATP by enzymatic assay
# [23] = biological target: Serine/threonine-protein kinase TAO1 (Homo sapiens, UniProt Q7L7X3); assay: Inhibition of TAOK1 (unknown origin) in presence of ATP by enzymatic assay
# Serine/threonine-protein kinase TAO1, sequence (Q7L7X3 whole entry): as the sequence (Q7L7X3 whole entry) above
# [24] = biological target: Serine/threonine-protein kinase TAO2 (Homo sapiens, UniProt Q9UL54); assay: Inhibition of TAOK2 (unknown origin) in presence of ATP by enzymatic assay
# Mus musculus [25] = assay: In vivo inhibition of MST1/2 in wild-type Mst1fl/fl Mst2fl/fl mouse assessed as high in CTGF mRNA level at 1 mg/kg, ip administrated daily for 7 days by RT-PCR analysis; assay type: functional, organism-based; details: Liver, time 7.0 day
# Mus musculus [26] = assay: Protection against Mst1fl/fl Mst2fl/fl-Alb-Cre double knockout mouse assessed as Ki67-positive cells at 1 mg/kg, ip administrated twice a day for 2 days measured after 36 hrs by immunohistochemical staining; assay type: functional, organism-based; details: Liver, time 2.0 day
# [27] = Toxicity in DSS-induced mouse assessed as body weight loss at 1 mg/kg, ip administrated daily for over 1 to 21 days; assay type: organism-based; details: in vivo, time 1-21 day
# Outline: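 Colitis was induced with oral DSS on days 1–7, with vehicle or 1 mg/kg i.p. daily, n = 12 per group. Body weight was recorded over days 1–21 as a percentage of day 1; means ± SD, Student's t test per time point.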
# Mus musculus [28] = assay: Protection against CCl4-induced mouse assessed as low dead cells at 1 mg/kg, ip administration daily for 10 days by TUNEL staining; assay type: functional, organism-based; details: Liver, time 10.0 day
compound,measurement,setting,value
CN1C(=O)c2sccc2N(C)c2nc(Nc3ccc(S(N)(=O)=O)cc3)ncc21,Activity,[1],39%
same,Activity,[2],1.6%
same,Activity,[3],95%
same,Activity,[4],85%
same,Activity,[5],100%
same,Activity,[6],98%
same,Activity,[7],95%
same,Activity,[8],18%
same,Activity,[9],74%
same,Activity,[10],62%
same,Activity,[11],81%
same,Activity,[12],85%
same,Activity,[13],100%
same,Activity,[14],100%
same,Activity,[15],61%
same,Activity,[16],4.6%
same,Activity,[17],93%
same,Activity,[18],93%
same,Activity,[19],2.6%
same,Activity,[20],100%
same,Kd,[21],18 nM
same,IC50,[22],38.4 nM
same,IC50,[23],165 nM
same,IC50,[24],134 nM
same,inhibition,Mus musculus [25],Active
same,Activity,Mus musculus [26],inactive
same,Activity,[27],Toxic
same,Activity,Mus musculus [28],Active
